In ChEMBL document CHEMBL4270657, “Efficient synthesis of new phenanthridine Wnt/β-catenin signaling pathway agonists” (Eur J Med Chem, 2018):
Active and inactive are the calls of the source. No cut-off for these calls is given here.

What was measured:
[1] = test system: HEK293; assay: Activation of Wnt/beta-catenin signaling pathway (unknown origin) expressed in HEK293 cells harboring pEGFP-C1/TOP Flash/LacZ at 5 to 20 uM in Wnt3a conditioned medium after 6 hrs by luciferase reporter gene assay; format: cell-based; settings: Homo sapiens
In short: (§1)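 HEK293T cells in DMEM with 10% heat-inactivated FBS, 37°C, 5% CO2. Cells in 24-well plates were transfected with 250 ng plasmid per well (20 ng TOPFlash, 25 ng EGFP-C1, LacZ filler). 18 h later they were treated in Wnt3a CM or control CM for 6 h. Lysate GFP fluorescence was read first, then luciferase luminescence.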

[2] = biological target: Axin-1 (Mus musculus) (UniProt O35625); assay: Inhibition of HLY179 binding to mouse His6-tagged AXIN DAX domain expressed in Escherichia coli at 80 uM after 1 to 2 hrs by Western blot analysis
[3] = test system: HEK293; assay: Activation of Wnt/beta-catenin signaling pathway (unknown origin) expressed in HEK293 cells harboring pEGFP-C1/TOP Flash/LacZ in Wnt3a conditioned medium after 6 hrs by luciferase reporter gene assay; format: cell-based; settings: Homo sapiens; in short: as §1
[4] = test system: HEK293; assay: Activation of Wnt/beta-catenin signaling pathway (unknown origin) expressed in HEK293 cells harboring pEGFP-C1/TOP Flash/LacZ in Wnt3a conditioned medium assessed as increase in AXIN2 gene expression at 0.5 to 5 uM after 6 hrs by luciferase reporter gene assay; format: cell-based; settings: Homo sapiens
In short: (§2)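 HEK293T cells were treated with compound plus control or Wnt3a CM for 6 h. Total RNA was extracted with TRIzol and reverse-transcribed with oligo(dT) priming. Transcripts were quantified by PCR with target primers (DKK1 given) and GAPDH primers as reference.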

[5] = test system: HEK293; assay: Activation of Wnt/beta-catenin signaling pathway (unknown origin) expressed in HEK293 cells harboring pEGFP-C1/TOP Flash/LacZ in Wnt3a conditioned medium assessed as increase in DKK1 gene expression at 0.5 to 5 uM after 6 hrs by luciferase reporter gene assay; format: cell-based; settings: Homo sapiens; in short: as §2

Sequence of Axin-1 (Mus musculus) (O35625 whole entry, the tested form may be a part): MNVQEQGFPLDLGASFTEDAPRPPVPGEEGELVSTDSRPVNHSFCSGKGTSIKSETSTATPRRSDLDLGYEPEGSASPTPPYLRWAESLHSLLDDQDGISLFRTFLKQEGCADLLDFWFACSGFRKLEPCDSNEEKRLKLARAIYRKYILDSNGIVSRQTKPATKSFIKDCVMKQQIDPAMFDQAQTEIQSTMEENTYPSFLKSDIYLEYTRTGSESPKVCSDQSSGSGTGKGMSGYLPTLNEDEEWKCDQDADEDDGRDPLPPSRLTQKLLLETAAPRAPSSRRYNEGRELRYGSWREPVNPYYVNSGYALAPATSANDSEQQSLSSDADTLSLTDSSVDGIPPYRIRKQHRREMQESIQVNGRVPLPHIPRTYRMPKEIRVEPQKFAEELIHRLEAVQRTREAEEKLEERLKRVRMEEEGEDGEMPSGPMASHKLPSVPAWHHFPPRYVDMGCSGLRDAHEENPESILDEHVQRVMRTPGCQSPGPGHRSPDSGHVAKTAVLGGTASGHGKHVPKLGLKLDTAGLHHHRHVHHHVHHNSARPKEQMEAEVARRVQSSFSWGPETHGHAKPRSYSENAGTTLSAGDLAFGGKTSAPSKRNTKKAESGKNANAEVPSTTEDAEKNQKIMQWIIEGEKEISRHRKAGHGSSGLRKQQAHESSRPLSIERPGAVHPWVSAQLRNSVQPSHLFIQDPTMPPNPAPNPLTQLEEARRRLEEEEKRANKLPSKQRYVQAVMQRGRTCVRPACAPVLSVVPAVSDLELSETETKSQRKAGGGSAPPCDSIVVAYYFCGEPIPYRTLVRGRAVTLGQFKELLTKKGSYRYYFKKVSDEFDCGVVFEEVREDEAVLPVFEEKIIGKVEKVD

Structure (SMILES) | inhibition [2] | Activity [1] | CD [3] [µM] | Activity [4] | Activity [5]
c1ccc(OCc2cccnc2)cc1 | – | Active | – | – | –
Cc1cc(COc2ccccc2)n(C)n1 | – | Active | – | – | –
CCN1Cc2cc(OCc3cccnc3)ccc2-c2cccc(C)c21 | – | – | 1.5 | – | –
CCN1Cc2cc(OC)c(OC)cc2-c2cccc(C)c21 | – | Active | 5 | – | –
Cc1cc(COc2ccccc2)nn1C | – | Active | – | – | –

Further lines, with some results ahead:

inhibition [2] | Structure (SMILES) | Activity [1] | CD [3] [µM] | Activity [4] | Activity [5]
Active | CCN1Cc2cc(OC)ccc2-c2cccc(C)c21 | Active | – | – | –
Active | COc1ccc2c(c1)CN(C)c1c(C)cccc1-2 | – | – | – | –
Active | CCN1Cc2cc(OCc3cc(C)nn3C)ccc2-c2cccc(C)c21 | – | 0.5 | – | –
Active | CCN1Cc2cc(OCc3cc(C)nn3C)c(OCc3cc(C)nn3C)cc2-c2cccc(C)c21 | – | 0.15 | Active | Active
Active | CCN1Cc2cc(OCc3cccnc3)c(OCc3cccnc3)cc2-c2cccc(C)c21 | – | 5 | – | –
Active | CCN1Cc2cc(OCc3cc(C)n(C)n3)ccc2-c2cccc(C)c21 | – | 3 | Active | Active
